Columns and labels:
[1] = Volume of distribution in Beagle dog at 1 mg/kg, iv and 4 mg/kg, po; settings: in vivo
Hepatocyte [2] = test: Oxidative metabolism in human hepatocytes assessed as protein covalent binding after 2 hrs; assay type: ADME, cell-based
In short: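 [3H]-labelled compound incubated with fresh rat or human hepatocytes for 2 h. Covalent protein binding was expressed as pmol-equiv/mg protein, and samples were checked for tritium loss by HPLC with radiometric detection.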

[3] = biological target: T1, Prostaglandin E2 receptor EP4 subtype (Homo sapiens, UniProt P35408); test: Antagonist activity at prostanoid EP4 receptor in human whole blood assessed as inhibition of TNF-alpha-induced IP-10 release in presence EP4 agonist L-000902688; assay type: functional, tissue-based
T1 sequence (P35408 whole entry): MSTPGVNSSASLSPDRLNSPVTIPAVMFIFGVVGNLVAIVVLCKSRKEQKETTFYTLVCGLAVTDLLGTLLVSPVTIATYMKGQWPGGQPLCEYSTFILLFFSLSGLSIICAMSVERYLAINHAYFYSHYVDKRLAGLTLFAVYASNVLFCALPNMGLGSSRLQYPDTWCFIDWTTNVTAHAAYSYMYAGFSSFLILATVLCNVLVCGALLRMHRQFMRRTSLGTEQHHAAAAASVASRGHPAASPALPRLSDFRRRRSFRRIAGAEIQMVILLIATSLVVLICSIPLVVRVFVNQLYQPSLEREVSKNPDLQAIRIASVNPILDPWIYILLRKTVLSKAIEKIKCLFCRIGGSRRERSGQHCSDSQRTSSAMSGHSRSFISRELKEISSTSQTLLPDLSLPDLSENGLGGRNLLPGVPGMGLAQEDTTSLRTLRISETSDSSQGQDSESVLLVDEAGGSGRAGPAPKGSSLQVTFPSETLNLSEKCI

Thromboxane A2 receptor = biological target: T2, Thromboxane A2 receptor (Homo sapiens, UniProt P21731); test: Displacement of [3H]SQ-29548 from human prostanoid TP receptor expressed in HEK293-EBNA cells after 60 mins by scintillation counting; assay type: cell-based
T2 sequence (P21731 whole entry): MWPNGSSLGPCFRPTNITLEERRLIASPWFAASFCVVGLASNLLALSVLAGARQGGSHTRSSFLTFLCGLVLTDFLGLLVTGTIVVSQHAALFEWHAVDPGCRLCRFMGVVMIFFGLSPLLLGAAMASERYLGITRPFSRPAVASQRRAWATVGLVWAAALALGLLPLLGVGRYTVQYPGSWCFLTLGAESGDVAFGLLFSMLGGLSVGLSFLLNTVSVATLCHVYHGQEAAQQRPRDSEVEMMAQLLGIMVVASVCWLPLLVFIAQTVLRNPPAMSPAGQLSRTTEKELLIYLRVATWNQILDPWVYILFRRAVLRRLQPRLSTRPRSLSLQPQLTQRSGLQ

Hepatocyte [4] = test: Metabolic stability in rat hepatocytes; assay type: ADME, cell-based
[5] = biological target: T1, Prostaglandin E2 receptor EP4 subtype; test: Antagonist activity at human prostanoid EP4 receptor expressed in HEK293 cells assessed as inhibition of PGE2-induced cAMP accumulation by scintillation proximity assay; assay type: functional, cell-based
In short: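 Read-out was inhibition of PGE2-induced cAMP accumulation at EP4. Values are means from at least two independent experiments.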

Canis familiaris [6] = test: Bioavailability in Beagle dog at 1 mg/kg, iv and 4 mg/kg, po; settings: in vivo
[7] = biological target: T1, Prostaglandin E2 receptor EP4 subtype; test: Displacement of [3H]PGE2 from human prostanoid EP4 receptor expressed in HEK293-EBNA cells after 60 mins by scintillation counting in presence of 10% human serum; assay type: cell-based
[8] = biological target: T1, Prostaglandin E2 receptor EP4 subtype; test: Antagonist activity at human prostanoid EP4 receptor expressed in HEK293 cells assessed as inhibition of PGE2-induced cAMP accumulation by scintillation proximity assay in presence of 10% human serum; assay type: functional, cell-based
[9] = Metabolic stability in dog hepatocytes; assay type: ADME, cell-based, Canis lupus familiaris, Hepatocyte
[10] = Volume of distribution in Sprague-Dawley rat at 5 mg/kg, iv and 20 mg/kg, po; assay type: ADME, organism-based; settings: in vivo
In short: (§1)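 Sprague-Dawley rats dosed iv at 5 mg/kg and po at 20 mg/kg. The iv group was n = 2 males given the free acid in 60% PEG 200 at 1 mL/kg. PK parameters were derived from plasma levels.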

[11] = biological target: T3, Prostaglandin D2 receptor 2 (Homo sapiens, UniProt Q9Y5Y4); test: Displacement of [3H]PGD2 from human Prostanoid DP2 receptor expressed in HEK293-EBNA cells after 60 mins by scintillation counting; assay type: cell-based
T3 sequence (Q9Y5Y4 whole entry): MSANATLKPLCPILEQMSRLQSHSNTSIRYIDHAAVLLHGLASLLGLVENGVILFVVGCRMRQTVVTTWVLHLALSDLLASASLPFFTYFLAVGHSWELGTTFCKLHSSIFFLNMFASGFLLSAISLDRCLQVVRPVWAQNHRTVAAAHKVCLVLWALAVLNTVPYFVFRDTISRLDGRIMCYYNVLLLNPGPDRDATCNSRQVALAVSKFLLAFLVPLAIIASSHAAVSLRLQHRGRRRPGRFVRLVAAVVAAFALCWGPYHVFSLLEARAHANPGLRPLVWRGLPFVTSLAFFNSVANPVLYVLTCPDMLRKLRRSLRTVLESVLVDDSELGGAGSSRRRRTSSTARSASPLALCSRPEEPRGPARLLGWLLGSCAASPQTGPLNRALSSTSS

[12] = Drug level in complete Freund's adjuvant challenged rat administered daily once 9 days after adjuvant challenge measured on day 18 after 2 hrs post dose; assay type: ADME, organism-based; settings: in vivo, read-out: Drug uptake
In short: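 In a separate rat AIA experiment with daily dosing, plasma drug levels were measured 2 h and 24 h after the final dose.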

[13] = Elimination half life in Beagle dog at 1 mg/kg, iv and 4 mg/kg, po; settings: in vivo, read-out: beta t1/2 (converted)
Rattus norvegicus [14] = test: Antiinflammatory activity in rat assessed as inhibition of complete Freund's adjuvant-induced secondary paw swelling administered daily once 9 days after adjuvant challenge measured on day 18; assay type: functional
In short: (§2)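 Rat adjuvant-induced arthritis model with daily dosing in mg/kg/day. Dose groups were 0, 0.001, 0.01, 0.1 and 1 mg/kg, plus a non-AIA control group. Primary and secondary paw swelling were scored as % inhibition relative to vehicle-treated arthritic rats, and ED50 was estimated from the dose–response.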

[15] = biological target: T4, Prostaglandin E2 receptor EP1 subtype (Homo sapiens, UniProt P34995); test: Displacement of [3H]PGE2 from human prostanoid EP1 receptor expressed in HEK293-EBNA cells after 60 mins by scintillation counting; assay type: cell-based
T4 sequence (P34995 whole entry): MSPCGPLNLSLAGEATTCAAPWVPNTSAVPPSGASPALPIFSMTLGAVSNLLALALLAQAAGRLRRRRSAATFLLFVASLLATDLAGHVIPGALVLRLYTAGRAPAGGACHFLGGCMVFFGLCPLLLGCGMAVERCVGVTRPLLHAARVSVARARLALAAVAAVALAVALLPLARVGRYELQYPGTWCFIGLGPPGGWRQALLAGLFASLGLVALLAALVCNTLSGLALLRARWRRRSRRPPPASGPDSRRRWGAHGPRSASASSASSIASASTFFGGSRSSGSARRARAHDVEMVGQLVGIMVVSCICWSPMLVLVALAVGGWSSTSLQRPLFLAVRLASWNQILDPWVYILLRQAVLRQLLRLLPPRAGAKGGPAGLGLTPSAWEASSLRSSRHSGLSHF

[16] = Plasma clearance in Sprague-Dawley rat at 5 mg/kg, iv and 20 mg/kg, po; assay type: ADME, organism-based
In short: as §1

[17] = biological target: T1, Prostaglandin E2 receptor EP4 subtype; test: Displacement of [3H]PGE2 from human prostanoid EP4 receptor expressed in HEK293-EBNA cells after 60 mins by scintillation counting; assay type: cell-based
Hepatocyte [18] = test: Metabolic stability in human hepatocytes; assay type: ADME, cell-based
[19] = biological target: Prostaglandin E2 receptor EP2 subtype (Homo sapiens, UniProt P43116); test: Displacement of [3H]PGE2 from human prostanoid EP2 receptor expressed in HEK293-EBNA cells after 60 mins by scintillation counting; assay type: cell-based
Sequence of Prostaglandin E2 receptor EP2 subtype (P43116 whole entry): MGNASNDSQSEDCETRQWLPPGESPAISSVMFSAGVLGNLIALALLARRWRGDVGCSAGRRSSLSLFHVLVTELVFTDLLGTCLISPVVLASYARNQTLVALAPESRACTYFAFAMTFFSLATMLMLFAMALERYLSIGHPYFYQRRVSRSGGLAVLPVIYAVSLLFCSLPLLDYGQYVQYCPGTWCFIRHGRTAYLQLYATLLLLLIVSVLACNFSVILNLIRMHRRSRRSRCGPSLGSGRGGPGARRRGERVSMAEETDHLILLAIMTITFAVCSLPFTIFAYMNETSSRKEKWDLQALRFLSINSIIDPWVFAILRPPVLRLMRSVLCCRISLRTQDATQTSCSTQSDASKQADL

Canis familiaris [20] = test: AUC (0 to 24 hrs) in Beagle dog at 4 mg/kg, po; settings: in vivo
Rattus norvegicus [21] = test: Antiinflammatory activity in rat assessed as inhibition of complete Freund's adjuvant-induced primary paw swelling administered daily once 9 days after adjuvant challenge measured on day 18; assay type: functional
In short: as §2

Vd [1]: 0.8 L/kg | Activity (Hepatocyte [2]): 50 pmolequiv/mg | IC50 [3]: 9.5 nM | Ki (Thromboxane A2 receptor): 6700 nM | Stability (Hepatocyte [4]): Stable | IC50 [5]: 1.3 nM | F (Canis familiaris [6]): 74% | Ki [7]: 0.34 nM | IC50 [8]: 1.8 nM | Stability [9]: Stable | Vd [10]: 1 L/kg | Ki [11]: > 21000 nM | concentration at 2 h [12]: 0.028 µM | half-life [13]: 2.6 h | Ki [15]: 20000 nM | clearance [16]: 0.222 L/h/kg | Ki [17]: 0.23 nM | Stability (Hepatocyte [18]): Stable | Ki [19]: 8000 nM | AUC (Canis familiaris [20]): 15 µM·h
Structure (SMILES): O=C(O)c1ccc(C2(NC(=O)c3cccc4ccn(Cc5ccc(C(F)(F)F)cc5)c34)CC2)cc1
ED100 (Rattus norvegicus [14]): 0.025 mg/kg/day | ED100 (Rattus norvegicus [21]): 0.025 mg/kg/day
